# ChEMBL document CHEMBL4819017 (Eur J Med Chem, 2021)
# Experiments:
# [1] = Plasma concentration in BALB/c mouse at 10 mg/kg, po measured for 8 hrs; format: ADME, organism-based
# How it was run: (§1)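 Dosing in BALB-C mice intravenously or orally, with plasma sampled over 8 h. Parameters (AUC, T1/2, Cl, Vd, Cmax, Tmax) come from a noncompartmental model. Units: AUC h.ng/ml, Vd L/Kg, Cmax ng/ml, Tmax h.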
# Homo sapiens = species: Homo sapiens; assay: Selectivity ratio of IC50 for recombinant human GST tagged mTOR (1360 to 2549 residues) expressed in baculovirus expression system to IC50 for human full length p110alpha (1 to 1068 residues) expressed in baculovirus-infected Sf21 cells
# How it was run: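 mTOR activity measured by LanthaScreen assay. PI3K-α activity measured by ADP Hunter Plus (ADP accumulation, fluorescence ex 544/em 580 nm), normalized to no-compound control and fitted to a sigmoid dose-response curve. IC50s are the average of two independent experiments. Ratio is mTOR IC50 over PI3K-α IC50.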
# [2] = AUC (infinity) in BALB/c mouse at 5 mg/kg, iv measured for 8 hrs; format: ADME, organism-based; design: route intravenous, dose 5 mg/kg, time 8 hrs; conditions: in vivo
# How it was run: (§2)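 BALB/c mice dosed I.V. or P.O. at the stated dose; plasma levels followed for 8 h. Parameters from noncompartmental analysis: AUC (h.ng/ml), T1/2 (h), Cl (L/h/Kg), Vd (L/Kg), Cmax (ng/ml), Tmax (h).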
# Cytochrome P450 2D6 = Cytochrome P450 2D6 (Homo sapiens, UniProt P10635); assay: Inhibition of CYP2D6 (unknown origin) using Luciferin-ME-EG as substrate at 10 uM preincubated with enzyme and substrate for 5 mins followed by addition of NADPH regeneration system and measured after 60 mins by luminescence method; format: ADME
# Sequence of Cytochrome P450 2D6 (P10635 whole entry): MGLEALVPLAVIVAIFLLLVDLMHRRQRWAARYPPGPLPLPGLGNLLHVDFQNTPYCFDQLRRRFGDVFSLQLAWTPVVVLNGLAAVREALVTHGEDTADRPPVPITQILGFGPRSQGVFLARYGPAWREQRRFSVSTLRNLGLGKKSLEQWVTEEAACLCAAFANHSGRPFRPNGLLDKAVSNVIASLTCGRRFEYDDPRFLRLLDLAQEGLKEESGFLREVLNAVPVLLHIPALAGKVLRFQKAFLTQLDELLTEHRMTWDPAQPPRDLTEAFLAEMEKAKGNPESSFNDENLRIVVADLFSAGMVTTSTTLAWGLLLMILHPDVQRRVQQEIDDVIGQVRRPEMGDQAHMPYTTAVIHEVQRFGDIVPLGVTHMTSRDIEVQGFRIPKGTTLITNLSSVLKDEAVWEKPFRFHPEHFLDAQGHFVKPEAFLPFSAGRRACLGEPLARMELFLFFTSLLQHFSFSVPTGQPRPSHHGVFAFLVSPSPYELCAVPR
# How it was run: (§3)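 P450-Glo luminescence assays with these substrates: Luciferin-ME (CYP1A2), Luciferin-PPXE (CYP3A4), Luciferin-H (CYP2C9), LuciferinH-EG (CYP2C19), Luciferin-ME-EG (CYP2D6). Compounds run in 1/3 serial dilutions from 10 µM in 0.5% DMSO with enzyme and substrate. After 5 min preincubation, NADPH regeneration reagent added; 60 min at 37 °C, then detection reagent for 30 min. Background subtracted.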
# Cytochrome P450 1A2 = target: T1, Cytochrome P450 1A2 (Homo sapiens, UniProt P05177); assay: Inhibition of CYP1A2 (unknown origin) using Luciferin-ME as substrate at 10 uM preincubated with enzyme and substrate for 5 mins followed by addition of NADPH regeneration system and measured after 60 mins by luminescence method; format: ADME; how it was run: as §3
# T1 sequence (P05177 whole entry): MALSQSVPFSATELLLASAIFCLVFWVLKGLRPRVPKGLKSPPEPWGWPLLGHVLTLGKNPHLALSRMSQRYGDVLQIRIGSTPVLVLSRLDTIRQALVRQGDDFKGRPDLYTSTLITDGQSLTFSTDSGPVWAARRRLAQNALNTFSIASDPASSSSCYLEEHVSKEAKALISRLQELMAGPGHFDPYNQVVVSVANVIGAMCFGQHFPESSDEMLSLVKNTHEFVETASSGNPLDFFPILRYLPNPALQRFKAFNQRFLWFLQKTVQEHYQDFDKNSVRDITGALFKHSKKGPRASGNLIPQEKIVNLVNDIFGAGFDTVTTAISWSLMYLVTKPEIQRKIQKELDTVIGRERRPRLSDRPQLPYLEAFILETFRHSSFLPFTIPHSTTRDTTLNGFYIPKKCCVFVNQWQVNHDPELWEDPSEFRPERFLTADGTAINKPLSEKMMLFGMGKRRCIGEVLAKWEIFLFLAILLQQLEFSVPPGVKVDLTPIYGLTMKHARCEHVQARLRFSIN
# [3] = Metabolic stability in human liver microsomes assessed as parent compound remaining in presence of NADPH regenerating system at 0.5 uM measured after 15 mins by LC-MS/MS analysis; format: ADME, Microsome; conditions: read-out: Stabilty
# How it was run: (§4)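 Human, mouse or rat liver microsomes at 0.5 mg/ml protein with compound at 0.5 µM and NADPH-regenerating system, 37 °C with shaking. Control wells contain 0.1 M potassium phosphate instead of the regenerating system. Reaction stopped with acetonitrile/0.1% formic acid, centrifuged, supernatant analyzed by LC-MS/MS. Result is percent parent compound remaining.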
# Cytochrome P450 2C9 = Cytochrome P450 2C9 (Homo sapiens, UniProt P11712); assay: Inhibition of CYP2C9 (unknown origin) using Luciferin-H as substrate at 10 uM preincubated with enzyme and substrate for 5 mins followed by addition of NADPH regeneration system and measured after 60 mins by luminescence method; format: ADME; how it was run: as §3
# [4] = Half life in BALB/c mouse at 5 mg/kg, iv measured for 8 hrs; format: ADME, organism-based; conditions: in vivo; how it was run: as §2
# [5] = Cmax in BALB/c mouse at 10 mg/kg, po measured for 8 hrs; format: ADME, organism-based; design: route oral, dose 10 mg/kg, time 8 hrs; conditions: in vivo; how it was run: as §2
# [6] = Volume of distribution in BALB/c mouse at 5 mg/kg, iv measured for 8 hrs; format: ADME, organism-based; conditions: in vivo; how it was run: as §1
# [7] = target: Voltage-gated inwardly rectifying potassium channel KCNH2 (Homo sapiens, UniProt Q12809); assay: Inhibition of human ERG by fluorescence polarization assay
# Sequence of Voltage-gated inwardly rectifying potassium channel KCNH2 (Q12809 whole entry): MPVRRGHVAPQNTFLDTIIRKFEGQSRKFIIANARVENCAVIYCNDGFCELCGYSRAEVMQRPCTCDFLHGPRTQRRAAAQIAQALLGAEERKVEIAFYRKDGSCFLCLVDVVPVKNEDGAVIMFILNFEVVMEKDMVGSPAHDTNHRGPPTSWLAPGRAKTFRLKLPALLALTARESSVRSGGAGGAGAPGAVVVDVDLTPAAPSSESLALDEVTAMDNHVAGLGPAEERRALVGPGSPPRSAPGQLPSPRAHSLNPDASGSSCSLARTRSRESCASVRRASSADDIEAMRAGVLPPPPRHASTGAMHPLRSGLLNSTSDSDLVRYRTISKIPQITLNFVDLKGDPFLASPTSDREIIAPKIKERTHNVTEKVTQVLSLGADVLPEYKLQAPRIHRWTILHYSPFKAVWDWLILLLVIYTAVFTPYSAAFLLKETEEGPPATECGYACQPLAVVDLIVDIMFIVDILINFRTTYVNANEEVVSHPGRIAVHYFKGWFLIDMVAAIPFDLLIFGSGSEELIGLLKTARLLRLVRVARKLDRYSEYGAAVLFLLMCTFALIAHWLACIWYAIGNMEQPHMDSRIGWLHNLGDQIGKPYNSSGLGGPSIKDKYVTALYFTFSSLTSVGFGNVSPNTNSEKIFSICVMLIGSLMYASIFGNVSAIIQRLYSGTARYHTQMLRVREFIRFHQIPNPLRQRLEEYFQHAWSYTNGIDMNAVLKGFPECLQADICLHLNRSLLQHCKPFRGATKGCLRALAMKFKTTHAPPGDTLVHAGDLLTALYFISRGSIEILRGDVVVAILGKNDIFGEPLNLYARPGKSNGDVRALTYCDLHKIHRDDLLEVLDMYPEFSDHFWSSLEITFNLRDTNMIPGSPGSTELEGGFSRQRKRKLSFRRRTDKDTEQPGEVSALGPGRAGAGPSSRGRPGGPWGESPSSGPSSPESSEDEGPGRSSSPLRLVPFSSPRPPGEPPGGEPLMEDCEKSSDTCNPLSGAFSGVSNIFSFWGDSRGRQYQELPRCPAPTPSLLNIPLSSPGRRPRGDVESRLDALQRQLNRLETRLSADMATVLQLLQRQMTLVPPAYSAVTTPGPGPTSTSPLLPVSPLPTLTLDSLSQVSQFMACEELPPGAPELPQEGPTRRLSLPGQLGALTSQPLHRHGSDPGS
# How it was run: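 Predictor h-ERG membrane preparations (sonicated) incubated with test compound dilutions and fluorescent tracer (working 4X tracer at 4 nM) at room temperature for ≥1 h. Read-out by fluorescence polarization, ex 530/25, em 590/35.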
# [8] = target: Serine/threonine-protein kinase mTOR (Homo sapiens, UniProt P42345); assay: Inhibition of recombinant human GST tagged mTOR (1360 to 2549 residues) expressed in baculovirus expression system measured by LanthaScreen assay
# How it was run: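 mTOR inhibition measured by LanthaScreen assay; IC50 values average two independent experiments.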
# [9] = Tmax in BALB/c mouse at 10 mg/kg, po measured for 8 hrs; format: ADME, organism-based; conditions: in vivo; how it was run: as §1
# [10] = Clearance in BALB/c mouse at 5 mg/kg, iv measured for 8 hrs; format: ADME, organism-based; conditions: in vivo; how it was run: as §2
# [11] = target: Phosphatidylinositol 4,5-bisphosphate 3-kinase catalytic subunit alpha isoform (Homo sapiens, UniProt P42336); assay: Inhibition of human full length p110alpha (1 to 1068 residues) expressed in baculovirus-infected Sf21 cells by ADP-Hunter Plus assay
# Sequence of Phosphatidylinositol 4,5-bisphosphate 3-kinase catalytic subunit alpha isoform (P42336 whole entry, the tested form may be a part, canonical isoform): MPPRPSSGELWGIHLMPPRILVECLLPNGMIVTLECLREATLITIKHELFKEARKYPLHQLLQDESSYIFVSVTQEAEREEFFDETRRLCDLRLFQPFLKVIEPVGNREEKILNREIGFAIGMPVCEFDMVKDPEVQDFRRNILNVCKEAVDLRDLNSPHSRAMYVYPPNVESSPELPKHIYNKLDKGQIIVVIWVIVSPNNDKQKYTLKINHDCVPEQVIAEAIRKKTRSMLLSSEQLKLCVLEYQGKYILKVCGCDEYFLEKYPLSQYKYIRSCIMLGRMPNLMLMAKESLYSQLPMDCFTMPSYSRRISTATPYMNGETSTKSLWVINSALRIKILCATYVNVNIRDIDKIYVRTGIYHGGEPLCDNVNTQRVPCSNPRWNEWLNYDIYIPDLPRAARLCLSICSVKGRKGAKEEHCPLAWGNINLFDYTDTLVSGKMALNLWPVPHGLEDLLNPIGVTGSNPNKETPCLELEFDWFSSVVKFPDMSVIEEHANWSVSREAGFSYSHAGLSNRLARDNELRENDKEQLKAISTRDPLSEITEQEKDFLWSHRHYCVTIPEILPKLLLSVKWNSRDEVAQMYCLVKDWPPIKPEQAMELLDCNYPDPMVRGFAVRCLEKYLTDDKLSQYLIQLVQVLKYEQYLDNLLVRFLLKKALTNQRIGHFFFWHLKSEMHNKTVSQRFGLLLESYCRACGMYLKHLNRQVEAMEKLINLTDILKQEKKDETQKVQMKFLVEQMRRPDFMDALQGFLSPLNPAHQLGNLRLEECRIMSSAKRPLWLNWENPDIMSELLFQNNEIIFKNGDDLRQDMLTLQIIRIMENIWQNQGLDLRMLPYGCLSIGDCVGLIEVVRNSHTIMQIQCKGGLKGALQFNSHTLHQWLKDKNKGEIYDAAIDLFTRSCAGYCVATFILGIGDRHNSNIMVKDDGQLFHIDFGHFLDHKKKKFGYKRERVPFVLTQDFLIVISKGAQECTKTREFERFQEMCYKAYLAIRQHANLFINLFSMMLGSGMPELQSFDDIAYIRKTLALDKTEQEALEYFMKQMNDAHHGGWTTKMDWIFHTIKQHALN
# [12] = Metabolic stability in mouse liver microsomes assessed as parent compound remaining in presence of NADPH regenerating system at 0.5 uM measured after 15 mins by LC-MS/MS analysis; format: ADME, Microsome; conditions: read-out: Stabilty; how it was run: as §4
# Cytochrome P450 3A4 = Cytochrome P450 3A4 (Homo sapiens, UniProt P08684); assay: Inhibition of CYP3A4 (unknown origin) using Luciferin-PPXE as substrate at 10 uM preincubated with enzyme and substrate for 5 mins followed by addition of NADPH regeneration system and measured after 60 mins by luminescence method; format: ADME; how it was run: as §3
# Sequence of Cytochrome P450 3A4 (P08684 whole entry): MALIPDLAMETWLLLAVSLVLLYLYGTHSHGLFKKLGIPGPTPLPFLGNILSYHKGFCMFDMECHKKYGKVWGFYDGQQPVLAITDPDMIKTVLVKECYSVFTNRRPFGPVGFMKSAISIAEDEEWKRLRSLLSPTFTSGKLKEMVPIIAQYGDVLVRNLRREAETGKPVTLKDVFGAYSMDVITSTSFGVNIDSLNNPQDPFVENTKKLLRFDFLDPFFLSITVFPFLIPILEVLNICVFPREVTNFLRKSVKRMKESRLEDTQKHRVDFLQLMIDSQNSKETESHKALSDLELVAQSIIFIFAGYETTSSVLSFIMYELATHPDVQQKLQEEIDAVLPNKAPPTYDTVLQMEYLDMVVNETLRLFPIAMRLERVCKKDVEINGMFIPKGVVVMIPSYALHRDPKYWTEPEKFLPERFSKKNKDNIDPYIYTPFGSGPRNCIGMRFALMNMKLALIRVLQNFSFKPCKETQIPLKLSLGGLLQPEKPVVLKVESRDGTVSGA
# [13] = Inhibition of PI3K/mTOR in human U2OS cells assessed as inhibition of AKT1 phosphorylation at Ser473 residue by C-ELISA; format: cell-based
# How it was run: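 U2OS osteosarcoma cells grown in 0.1% FBS and serum-stimulated. Endogenous phospho-AKT1 Ser473 quantified by cell-based ELISA with chemiluminescent substrate. Signal plotted against inhibitor concentration and fitted to a sigmoid dose-response curve.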
# [14] = Half life in BALB/c mouse at 10 mg/kg, po measured for 8 hrs; format: ADME, organism-based; conditions: in vivo; how it was run: as §2
# [15] = Oral bioavailability in BALB/c mouse at 10 mg/kg measured for 8 hrs; format: ADME, organism-based; conditions: in vivo; how it was run: as §2
# [16] = AUC(infinity) in BALB/c mouse at 10 mg/kg, po measured for 8 hrs; format: ADME, organism-based; design: route oral, time 8 hrs, dose 10 mg/kg; conditions: in vivo; how it was run: as §2
# [17] = Metabolic stability in rat liver microsomes assessed as parent compound remaining in presence of NADPH regenerating system at 0.5 uM measured after 15 mins by LC-MS/MS analysis; format: ADME, Microsome; conditions: read-out: Stabilty; how it was run: as §4
# Cytochrome P450 2C19 = Cytochrome P450 2C19 (Homo sapiens, UniProt P33261); assay: Inhibition of CYP2C19 (unknown origin) using LuciferinH-EG as substrate at 10 uM preincubated with enzyme and substrate for 5 mins followed by addition of NADPH regeneration system and measured after 60 mins by luminescence method; format: ADME; how it was run: as §3
# Sequence of Cytochrome P450 2C19 (P33261 whole entry): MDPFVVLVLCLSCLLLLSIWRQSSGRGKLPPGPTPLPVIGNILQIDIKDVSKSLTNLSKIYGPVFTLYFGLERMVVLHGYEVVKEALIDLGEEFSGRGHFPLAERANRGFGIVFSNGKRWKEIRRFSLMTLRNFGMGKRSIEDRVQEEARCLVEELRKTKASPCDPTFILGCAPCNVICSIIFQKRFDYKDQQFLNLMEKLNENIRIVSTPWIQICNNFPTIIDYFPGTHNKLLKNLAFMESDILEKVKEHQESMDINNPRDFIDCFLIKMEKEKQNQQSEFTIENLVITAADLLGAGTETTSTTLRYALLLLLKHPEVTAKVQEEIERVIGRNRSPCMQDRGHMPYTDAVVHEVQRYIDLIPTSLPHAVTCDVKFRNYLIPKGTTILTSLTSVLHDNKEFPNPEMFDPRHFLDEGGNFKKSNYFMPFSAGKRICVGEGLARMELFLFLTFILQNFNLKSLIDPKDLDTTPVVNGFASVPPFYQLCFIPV
# [18] = Inhibition of PI3K/mTOR in human MCF7 cells assessed as reduction of AKT phosphorylation at Thr308 residue measured after 3 hrs by western blot assay; format: cell-based; conditions: MCF7, 3 h
# How it was run: (§5)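 MCF7 cells treated for 3 h across a dose range, washed and lysed with phosphatase and protease inhibitors. Lysates run on 10% SDS-PAGE and blotted, antibodies incubated overnight at 4 °C.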
# HT-29 = assay: Growth inhibition of human HT-29 cells harboring mutated p110alpha measured after 72 hrs by Cell titre Glo-luminiscence cell viability assay; format: functional
# How it was run: (§6)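 Cells harvested just before confluency and seeded at 4,000 cells/well, then left 24 h before dosing. Serial dilutions from 10 mM DMSO stocks, final DMSO ≤0.5%, each concentration in duplicate.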
# [19] = Inhibition of PI3K/mTOR in human MCF7 cells assessed as reduction of P70S6K phosphorylation at Thr389 residue measured after 3 hrs by western blot assay; format: cell-based; conditions: MCF7, 3 h; how it was run: as §5
# [20] = Inhibition of PI3K/mTOR in human MCF7 cells assessed as reduction of S6 phosphorylation at Ser235/236 residue measured after 3 hrs by western blot assay; format: cell-based; conditions: MCF7, 3 h; how it was run: as §5
# [21] = Inhibition of PI3K/mTOR in human MCF7 cells assessed as reduction of AKT phosphorylation at Ser473 residue measured after 3 hrs by western blot assay; format: cell-based; conditions: MCF7, 3 h; how it was run: as §5
# DU-145 = assay: Growth inhibition of human DU-145 cells harboring wild type p110alpha and PTEN measured after 72 hrs by Cell titre Glo-luminiscence cell viability assay; format: functional; how it was run: as §6
# A549 = assay: Growth inhibition of human A549 cells harboring wild type p110alpha and PTEN measured after 72 hrs by Cell titre Glo-luminiscence cell viability assay; format: functional; how it was run: as §6
# [22] = target: Phosphatidylinositol 4,5-bisphosphate 3-kinase catalytic subunit gamma isoform (Homo sapiens, UniProt P48736); assay: Inhibition of human p110gamma using PIP2 as substrate in presence of ATP measured by HTRF assay
# Sequence of Phosphatidylinositol 4,5-bisphosphate 3-kinase catalytic subunit gamma isoform (P48736 whole entry, canonical isoform): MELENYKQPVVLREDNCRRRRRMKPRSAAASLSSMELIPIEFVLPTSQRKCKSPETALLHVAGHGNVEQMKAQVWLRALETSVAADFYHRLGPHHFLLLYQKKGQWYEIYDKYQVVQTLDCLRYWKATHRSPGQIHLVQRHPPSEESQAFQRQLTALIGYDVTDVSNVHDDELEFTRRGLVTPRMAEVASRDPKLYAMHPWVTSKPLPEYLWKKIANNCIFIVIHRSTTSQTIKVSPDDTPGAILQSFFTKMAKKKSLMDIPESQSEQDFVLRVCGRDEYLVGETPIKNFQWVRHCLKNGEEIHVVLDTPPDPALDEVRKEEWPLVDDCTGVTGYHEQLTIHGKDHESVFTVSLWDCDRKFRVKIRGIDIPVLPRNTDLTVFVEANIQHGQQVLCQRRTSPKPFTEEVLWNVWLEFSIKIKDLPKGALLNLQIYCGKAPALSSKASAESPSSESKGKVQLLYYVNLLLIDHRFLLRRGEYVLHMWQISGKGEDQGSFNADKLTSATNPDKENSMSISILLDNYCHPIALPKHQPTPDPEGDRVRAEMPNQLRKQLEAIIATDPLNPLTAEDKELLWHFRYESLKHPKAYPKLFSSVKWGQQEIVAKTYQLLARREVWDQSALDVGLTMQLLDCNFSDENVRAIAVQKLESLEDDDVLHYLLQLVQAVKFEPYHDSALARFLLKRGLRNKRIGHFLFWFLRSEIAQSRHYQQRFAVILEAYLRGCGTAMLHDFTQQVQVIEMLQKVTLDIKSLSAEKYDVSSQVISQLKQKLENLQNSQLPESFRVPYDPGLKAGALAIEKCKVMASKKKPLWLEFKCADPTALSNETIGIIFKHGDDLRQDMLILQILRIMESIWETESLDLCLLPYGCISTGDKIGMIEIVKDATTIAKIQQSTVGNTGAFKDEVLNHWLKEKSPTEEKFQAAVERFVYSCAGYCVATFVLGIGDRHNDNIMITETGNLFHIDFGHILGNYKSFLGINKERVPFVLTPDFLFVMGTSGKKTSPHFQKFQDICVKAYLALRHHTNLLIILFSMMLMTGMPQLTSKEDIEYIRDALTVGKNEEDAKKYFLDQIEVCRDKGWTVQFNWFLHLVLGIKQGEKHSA
# How it was run: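 HTRF PI3-kinase assay with PIP2 at 10 µM. Enzyme and ATP levels (ATP at 50× KM): p110α/p85α 100 pM with 200 µM ATP; p110δ/p85α 100 pM with 200 µM ATP; p110β/p85α 500 pM with 250 µM ATP; p110γ 4 nM with 100 µM ATP. Activity normalized to no-compound control, variable-slope sigmoidal fit. Two independent experiments in duplicate.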
# PC-3 = assay: Growth inhibition of human PC-3 cells harboring PTEN inactivation measured after 72 hrs by Cell titre Glo-luminiscence cell viability assay; format: functional; how it was run: as §6
# NCI-H1975 = assay: Growth inhibition of human NCI-H1975 cells harboring mutated p110alpha measured after 72 hrs by Cell titre Glo-luminiscence cell viability assay; format: functional; how it was run: as §6
structure (smiles),measurement,setting,value
COc1ncc2cc1NS(=O)(=O)c1cc(c(F)cc1F)C(=O)NCc1cncc(c1)-c1ccnc3ccc-2cc13,concentration at 8 h,[1],264 ng/mL
same,Ratio IC50,Homo sapiens,27.8
same,AUC(0-inf),[2],9470 ng·h/mL
same,IC50,Cytochrome P450 2D6,> 30000 nM
same,IC50,Cytochrome P450 1A2,> 30000 nM
same,"remaining at 0.25 h, 0.5 µM",[3],89%
same,IC50,Cytochrome P450 2C9,8300 nM
same,half-life,[4],34.2 min
same,Cmax,[5],3390 ng/mL
same,Vd,[6],0.28 L/kg
same,IC50,[7],> 30000 nM
same,IC50,[8],22.3 nM
same,Tmax,[9],15 min
same,clearance,[10],8.83 mL/min/kg
same,IC50,[11],0.8 nM
same,"remaining at 0.25 h, 0.5 µM",[12],88%
same,IC50,Cytochrome P450 3A4,> 30000 nM
same,EC50,[13],10.7 nM
same,half-life,[14],167 min
same,bioavailability,[15],40.6%
same,AUC(0-inf),[16],7680 ng·h/mL
same,"remaining at 0.25 h, 0.5 µM",[17],97%
same,IC50,Cytochrome P450 2C19,> 30000 nM
COc1ncc(-c2ccc3nccc(-c4ccnnc4)c3c2)cc1NS(=O)(=O)c1ccc(F)cc1F [OMIPALISIB],EC50,[18],0.21 nM
same,GI50,HT-29,19.9 nM
same,EC50,[19],0.68 nM
same,EC50,[20],0.87 nM
same,EC50,[21],0.65 nM
same,EC50,[13],0.6 nM
same,GI50,DU-145,16.3 nM
same,GI50,A549,26.6 nM
same,Ki,[22],0.51 nM
same,GI50,PC-3,197 nM
same,GI50,NCI-H1975,14.4 nM
